Source: ChEMBL document CHEMBL1800034, “A synthetic 7,8-dihydroxyflavone derivative promotes neurogenesis and exhibits potent antidepressant effect” (J Med Chem, 2010)
Activity calls are given as the source filed them.

Key:
[1] = molecular target: BDNF/NT-3 growth factors receptor (Rattus norvegicus) (UniProt Q63604); experiment: Agonist activity at TrkB in E17 rat primary rat cortical neurons assessed as AKT phosphorylation at Ser 473 at 10 nM after 15 mins by titration assay; type: functional
Method in brief: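 Primary cortical neurons were incubated with graded concentrations, starting at 10 nM, for 15 min. Phospho-Akt Ser473 was measured by sandwich ELISA on 20 µg of lysate. Data come from 2 replicated experiment sets, given as mean ± SEM. Comparisons used one-way ANOVA against control and Student's t-test between compounds.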

[2] = molecular target: BDNF/NT-3 growth factors receptor (Rattus norvegicus) (UniProt Q63604); experiment: Agonist activity at TrkB in E17 rat primary cortical neurons assessed as TrkB phosphorylation at 817 at 500 nM after 15 mins by immunoblotting; type: functional, cell-based; settings: Cerebral cortex neuron
Method in brief: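 Rat cortical neurons from E17 embryos, 13 DIV, were treated with 500 nM compound for 15 min. Lysates were run on 10% SDS-PAGE and immunoblotted with p-TrkB Y817 antibody at 1:20,000–40,000.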

[3] = Cytotoxicity at E17 rat primary cortical neurons assessed as cell death at 5 uM by LDH assay; type: cell-based; settings: cerebral cortex neuron
Mus musculus [4] = experiment: Neuroprotective activity in C57BL/6J mouse assessed as inhibition of kainic acid-induced caspase 3 activation in hippocampus region at 5 mg/kg, po administered 2 to 8 hrs prior to kainic acid challenge measured after 4 hrs by immunoblotting; type: functional, organism-based; parameters: dose 5 mg/kg
Mus musculus [5] = experiment: Toxicity in C57BL/6J mouse assessed as pathological changes in brain cortex at 5 mg/kg, po for 3 weeks; type: organism-based; parameters: dose 5 mg/kg, route oral; settings: in vivo, 504 h
Method in brief: (§1)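 Mice were dosed orally at 5 mg/kg for 3 weeks, with saline-treated controls. Major organs were examined for pathological changes, and a complete blood count was done.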

Mus musculus [6] = experiment: Toxicity in C57BL/6J mouse assessed as pathological changes in liver at 5 mg/kg, po for 3 weeks; type: organism-based; parameters: dose 5 mg/kg, route oral; settings: in vivo, 504 h; method in brief: as §1
HEK293 [7] = experiment: Cytotoxicity against human HEK293 cells assessed as cell death at 50 to 50000 nM after 24 hrs by LDH assay; type: cell-based; settings: hek293, 24 h, 50 µM
Mus musculus [8] = experiment: Antidepressant activity in TrkB F616A knock in mouse assessed as reduction of immobility time at 5 mg/kg, po administered for 21 days by forced swim test assay in presence of TrkB F616A inhibitor 1NMPP1; type: functional, organism-based; parameters: dose 5 mg/kg
Mus musculus [9] = experiment: Toxicity in C57BL/6J mouse assessed as pathological changes in testis at 5 mg/kg, po for 3 weeks; type: organism-based; parameters: dose 5 mg/kg, route oral; settings: in vivo, 504 h; method in brief: as §1
Mus musculus [10] = experiment: Toxicity in C57BL/6J mouse assessed as pathological changes in hippocampus at 5 mg/kg, po for 3 weeks; type: organism-based; parameters: dose 5 mg/kg, route oral; settings: in vivo, 504 h; method in brief: as §1
Mus musculus [11] = experiment: Toxicity in C57BL/6J mouse assessed as pathological changes in intestine at 5 mg/kg, po for 3 weeks; type: organism-based; parameters: dose 5 mg/kg, route oral; settings: in vivo, 504 h; method in brief: as §1
Mus musculus [12] = experiment: Neuroprotective activity in C57BL/6J mouse assessed as inhibition of kainic acid-induced caspase 3 activation in hippocampus region at 5 mg/kg, po administered 2 to 8 hrs prior to kainic acid challenge measured after 8 hrs by immunoblotting; type: functional, organism-based; parameters: dose 5 mg/kg
Mus musculus [13] = experiment: Agonist activity at TrkA in C57BL/6J mouse brain lysate assessed as TrkA phosphorylation at Y794 at 5 mg/kg, po administered for 21 days by immunoblotting; type: functional, organism-based; parameters: dose 5 mg/kg
Method in brief: (§2)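 Adult male C57BL/6J mice, 8 per group, dosed orally by gavage once daily for 21 days; saline was the vehicle. Brain lysates were immunoblotted with anti-p-TrkA 794 and anti-p-TrkB 817.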

Mus musculus [14] = experiment: Toxicity in C57BL/6J mouse assessed as pathological changes in kidney at 5 mg/kg, po for 3 weeks; type: organism-based; parameters: dose 5 mg/kg, route oral; settings: in vivo, 504 h; method in brief: as §1
Mus musculus [15] = experiment: Toxicity in C57BL/6J mouse assessed as pathological changes in muscle at 5 mg/kg, po for 3 weeks; type: organism-based, Muscle tissue; parameters: dose 5 mg/kg, route oral; settings: in vivo, 504 h; method in brief: as §1
Mus musculus [16] = experiment: Neuroprotective activity in TrkB F616A knock in mouse assessed as inhibition of kainic acid-induced caspase 3 activation in brain homogenates at 5 mg/kg, po administered 4 hrs prior to kainic acid challenge measured after 4 days by immunoblotting in presence of TrkB F616A inhibitor 1NMPP1; type: functional, organism-based; parameters: dose 5 mg/kg
Method in brief: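 TrkB F616A knock-in mice, 2–3 months old, were given 1NMPP1 at 25 µM in drinking water one day beforehand. They were then gavaged with compound at 5 mg/kg, followed 4 h later by kainic acid at 20 mg/kg. Brains were taken 4 days later, homogenized and ultracentrifuged. 40 µg of supernatant was immunoblotted.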

Mus musculus [17] = experiment: Toxicity in C57BL/6J mouse assessed as pathological changes in heart at 5 mg/kg, po for 3 weeks; type: organism-based; parameters: dose 5 mg/kg, route oral; settings: in vivo, 504 h; method in brief: as §1
HEK293 [18] = experiment: Cytotoxicity against human HEK293 cells assessed as inhibition of cell proliferation at up to 50 uM by MTT assay; type: cell-based
Mus musculus [19] = experiment: Neuroprotective activity in po dosed C57BL/6J mouse assessed as TrkB phosphorylation in brain by titration assay; type: functional, organism-based
Mus musculus [20] = experiment: Toxicity in C57BL/6J mouse assessed as affect on complete blood count analysis at 5 mg/kg, po for 3 weeks; type: organism-based; parameters: dose 5 mg/kg, route oral; settings: in vivo, 504 h; method in brief: as §1
[21] = molecular target: BDNF/NT-3 growth factors receptor (Rattus norvegicus) (UniProt Q63604); experiment: Agonist activity at TrkB in E16 rat embryonic cortical neurons assessed as inhibition of glutamate-induced caspase 3 activation at 10 nM after 30 mins followed by 16 hrs of 50 uM glutamate-challenge by ELISA; type: functional
Method in brief: (§3)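 Cortical neurons from E16 rat embryos were pretreated with the indicated compound concentrations for 30 min. They were then challenged with 50 µM glutamate for 16 h. Active caspase-3 in the lysates was measured by ELISA.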

Mus musculus [22] = experiment: Agonist activity at TrkB in C57BL/6J mouse brain lysate assessed as TrkB phosphorylation at Y817 at 5 mg/kg, po administered for 21 days by immunoblotting; type: functional, organism-based; parameters: dose 5 mg/kg; method in brief: as §2
[23] = molecular target: BDNF/NT-3 growth factors receptor (Rattus norvegicus) (UniProt Q63604); experiment: Agonist activity at TrkB in E16 rat embryonic cortical neurons assessed as inhibition of glutamate-induced caspase 3 activation at 50 to 500 nM after 30 mins followed by 16 hrs of 50 uM glutamate-challenge by ELISA; type: functional; method in brief: as §3
Mus musculus [24] = experiment: Antidepressant activity in C57BL/6J mouse assessed as decrease in immobility at 5 mg/kg, po administered for 21 days measured last 4 mins of total 6 mins observation time by forced swim test; type: functional, organism-based; parameters: dose 5 mg/kg
Method in brief: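 Male C57BL/6J mice, 2–3 months old, were gavaged with saline or compound at 5 mg/kg for 21 days. Mice were acclimated to the test room for 2 days. There was no pre-swim. Each mouse swam for 6 min in a 16 cm cylinder of water 14 cm deep at 24 °C. Immobility was scored blind over the last 4 min; mean ± SEM, ANOVA.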

Mus musculus [25] = experiment: Induction of neurogenesis in C57BL/6J mouse hippocampus dentate gyrus assessed as progenitor cell proliferation at 5 mg/kg, po administered for 21 days by DAPI and BrdU staining based fluorescence microscopy; type: functional, organism-based; parameters: dose 5 mg/kg
Method in brief: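 Adult male C57BL/6J mice were gavaged at 5 mg/kg for 21 days and then given BrdU at 50 mg/kg i.p. Mice were perfused with 4% paraformaldehyde 2 h later. Paraffin sections had citrate antigen retrieval and 2 N HCl treatment, then were stained with anti-BrdU-FITC at 4 °C for 16 h and with DAPI. BrdU-positive cells in the dentate gyrus were counted by fluorescence microscopy.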

Mus musculus [26] = experiment: Agonist activity at TrkB in C57BL/6J mouse brain assessed as TrkB 706 phosphorylation at 1 mg/kg, po at 1 to 2 hrs by immunoblotting; type: functional, organism-based; parameters: dose 1 mg/kg
Method in brief: (§4)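 C57BL/6J mice got a single oral dose of 1 mg/kg. Brains were collected at several time points, about 1 to 16 h after dosing. Lysates were immunoblotted for TrkB phosphorylation and for downstream Akt and MAPK phosphorylation.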

Mus musculus [27] = experiment: Toxicity in C57BL/6J mouse assessed as pathological changes in lungs at 5 mg/kg, po for 3 weeks; type: organism-based; parameters: dose 5 mg/kg, route oral; settings: in vivo, 504 h; method in brief: as §1
Mus musculus [28] = experiment: Agonist activity at TrkB in C57BL/6J mouse brain assessed as TrkB 706 phosphorylation at 1 mg/kg, po at 1 hr by immunoblotting; type: functional, organism-based; parameters: dose 1 mg/kg; method in brief: as §4
Mus musculus [29] = experiment: Toxicity in C57BL/6J mouse assessed as pathological changes in spleen at 5 mg/kg, po for 3 weeks; type: organism-based; parameters: dose 5 mg/kg, route oral; settings: in vivo, 504 h; method in brief: as §1

Chain of BDNF/NT-3 growth factors receptor (Rattus norvegicus) (Q63604 whole entry): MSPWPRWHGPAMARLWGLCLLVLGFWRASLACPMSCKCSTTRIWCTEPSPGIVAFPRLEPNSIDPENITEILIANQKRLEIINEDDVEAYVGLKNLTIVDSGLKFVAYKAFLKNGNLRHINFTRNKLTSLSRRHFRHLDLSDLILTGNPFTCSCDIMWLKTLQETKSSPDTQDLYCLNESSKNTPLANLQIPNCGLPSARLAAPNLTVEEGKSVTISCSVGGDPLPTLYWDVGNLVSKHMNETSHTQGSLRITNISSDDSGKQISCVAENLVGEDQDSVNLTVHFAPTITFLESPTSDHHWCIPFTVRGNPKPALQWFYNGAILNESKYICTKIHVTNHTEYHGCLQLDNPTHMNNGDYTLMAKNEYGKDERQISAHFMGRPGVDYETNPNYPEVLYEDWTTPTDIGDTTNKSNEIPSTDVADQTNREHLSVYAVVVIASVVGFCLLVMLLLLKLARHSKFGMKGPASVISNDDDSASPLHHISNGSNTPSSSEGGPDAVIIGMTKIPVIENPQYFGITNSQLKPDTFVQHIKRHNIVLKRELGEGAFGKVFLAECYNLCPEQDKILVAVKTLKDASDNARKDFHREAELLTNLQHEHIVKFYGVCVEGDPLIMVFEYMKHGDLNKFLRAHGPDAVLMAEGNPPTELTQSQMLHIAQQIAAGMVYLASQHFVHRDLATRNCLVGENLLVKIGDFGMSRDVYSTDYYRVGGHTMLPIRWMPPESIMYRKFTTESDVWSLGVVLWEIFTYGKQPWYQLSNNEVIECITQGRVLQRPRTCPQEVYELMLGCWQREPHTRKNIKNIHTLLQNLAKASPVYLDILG

O=c1cc(-c2ccccc2)oc2c(O)c(O)ccc12 [7,8-DIHYDROXYFLAVONE]
Non-toxic: Activity [3] | Activity (Mus musculus [5]) | Activity (Mus musculus [6]) | Activity (HEK293 [7]) | Activity (Mus musculus [9]) | Activity (Mus musculus [10]) | Activity (Mus musculus [11]) | Activity (Mus musculus [14]) | Activity (Mus musculus [15]) | Activity (Mus musculus [17]) | Activity (HEK293 [18]) | Activity (Mus musculus [20]) | Activity (Mus musculus [27]) | Activity (Mus musculus [29])
active: Activity [1] | Activity [2] | inhibition (Mus musculus [4]) | inhibition (Mus musculus [12]) | Activity (Mus musculus [19]) Dose-dependent effect | inhibition [21] | Activity (Mus musculus [22]) | Activity [23] | Activity (Mus musculus [24]) | Activity (Mus musculus [25]) | Activity (Mus musculus [26]) | Activity (Mus musculus [28])
inactive: Activity (Mus musculus [8]) | Activity (Mus musculus [13]) | inhibition (Mus musculus [16])
